Measurements from ChEMBL document CHEMBL1143847, “Competitive inhibitors of the CphA metallo-beta-lactamase from Aeromonas hydrophila” (Antimicrob Agents Chemother, 2007).

What was measured:
[1] = molecular target: Metallo beta-lactamase (Pseudomonas aeruginosa) (UniProt Q6TUJ4); assay: Inhibition of Pseudomonas aeruginosa 101/1477 metallo beta lactamase IMP1 expressed in Escherichia coli assessed as residual enzyme activity at 100 uM in absence of zinc
[2] = molecular target: Metallo beta-lactamase (Pseudomonas aeruginosa) (UniProt Q6TUJ4); assay: Inhibition of Pseudomonas aeruginosa 101/1477 metallo beta lactamase IMP1 expressed in Escherichia coli assessed as residual enzyme activity at 100 uM in presence of zinc chloride
Method in brief: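 IMP-1 at 0.03–0.7 nM was preincubated 30 min at room temperature with 100 μM inhibitor in 20 mM HEPES pH 7.0 with 20 μg/ml BSA plus 100 μM ZnCl2. The reaction was then started with 100 μM imipenem. The initial rate of three samples was taken as mean percent of the rate without inhibitor ± SD.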

Bacillus cereus = assay: Inhibition of Bacillus cereus metallo beta lactamase Bc2 assessed as residual enzyme activity at 100 uM
[3] = Inhibition of metallo beta lactamase VIM2 assessed as residual enzyme activity at 100 uM
[4] = Inhibition of metallo beta lactamase VIM4 assessed as residual enzyme activity at 100 uM
[5] = molecular target: Beta-lactamase L1 (Stenotrophomonas maltophilia) (UniProt P52700); assay: Inhibition of Stenotrophomonas maltophilia metallo beta lactamase L1 assessed as residual enzyme activity at 100 uM
Fluoribacter gormanii = assay: Inhibition of Legionella gormani beta lactamase metallo FEZ1 expressed in Escherichia coli assessed as residual enzyme activity at 100 uM
Method in brief: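 Purified enzyme (0.03–0.7 nM) in 20 mM HEPES pH 7.0 with 20 μg/ml BSA was preincubated 30 min at room temperature with 100 μM inhibitor, diluted from 10 mM DMSO stock. Nitrocefin (100 μM) was then added and the initial hydrolysis rate measured. Residual activity is the mean (±SD) of three samples as percent of the uninhibited rate.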

[6] = molecular target: Beta-lactamase (Aeromonas hydrophila) (UniProt Q44079); assay: Ratio of Kcat to Km for Aeromonas hydrophila beta lactamase CphA at pH 7.0
Method in brief: (§1)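 Wild-type CphA kinetics with imipenem as substrate, measured in a mixed buffer adjusted to the stated pH with HCl or NaOH. The buffer held 40 mM sodium acetate, 20 mM each of cacodylate, MOPS, TAPS, CHES and CAPS, and 20 μg/ml BSA. Runs were at 30°C in thermostatted cells. Km and kcat came from initial rates. At pH 10 only kcat/Km was taken, because imipenem hydrolyses spontaneously.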

[7] = molecular target: Beta-lactamase (Aeromonas hydrophila) (UniProt Q44079); assay: Ratio of Kcat to Km for Aeromonas hydrophila beta lactamase CphA at pH 8.0; method in brief: as §1
[8] = molecular target: Beta-lactamase (Aeromonas hydrophila) (UniProt Q44079); assay: Ratio of Kcat to Km for Aeromonas hydrophila beta lactamase CphA at pH 9.0; method in brief: as §1
[9] = molecular target: Beta-lactamase (Aeromonas hydrophila) (UniProt Q44079); assay: Ratio of Kcat to Km for Aeromonas hydrophila beta lactamase CphA at pH 10.0; method in brief: as §1

Metallo beta-lactamase (Pseudomonas aeruginosa), sequence (Q6TUJ4 as listed by the source): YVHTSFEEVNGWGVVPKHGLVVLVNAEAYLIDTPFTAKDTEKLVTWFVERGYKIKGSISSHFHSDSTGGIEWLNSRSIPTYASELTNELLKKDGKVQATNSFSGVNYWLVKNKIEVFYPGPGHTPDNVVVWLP
Beta-lactamase L1 (Stenotrophomonas maltophilia), sequence (P52700 34-290 limits assumed): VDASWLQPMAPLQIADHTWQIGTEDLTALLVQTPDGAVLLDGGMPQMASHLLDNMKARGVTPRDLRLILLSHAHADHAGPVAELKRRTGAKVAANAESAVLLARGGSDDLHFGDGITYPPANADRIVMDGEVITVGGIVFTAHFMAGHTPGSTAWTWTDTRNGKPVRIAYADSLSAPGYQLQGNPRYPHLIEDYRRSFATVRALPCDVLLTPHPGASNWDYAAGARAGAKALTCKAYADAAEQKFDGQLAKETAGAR
Beta-lactamase (Aeromonas hydrophila), sequence (Q44079 as listed by the source): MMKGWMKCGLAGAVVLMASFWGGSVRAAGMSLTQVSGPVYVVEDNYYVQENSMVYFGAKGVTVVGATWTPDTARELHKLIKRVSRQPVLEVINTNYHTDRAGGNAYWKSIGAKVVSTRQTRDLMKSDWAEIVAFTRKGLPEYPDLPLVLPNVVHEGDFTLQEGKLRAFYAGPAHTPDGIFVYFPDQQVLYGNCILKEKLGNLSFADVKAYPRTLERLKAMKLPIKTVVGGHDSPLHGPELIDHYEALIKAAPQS

| SMILES | Activity [1] [%] | Activity [2] [%] | Activity (Bacillus cereus) [%] | Activity [3] [%] | Activity [4] [%] | Activity [5] [%] | Activity (Fluoribacter gormanii) [%] | Ratio [6] [µM⁻¹ s⁻¹] | Ratio [7] [µM⁻¹ s⁻¹] | Ratio [8] [µM⁻¹ s⁻¹] | Ratio [9] [µM⁻¹ s⁻¹] |
| --- | --- | --- | --- | --- | --- | --- | --- | --- | --- | --- | --- |
| O=C(O)c1cccc(C(=O)O)n1 | 2 | 72 | 95 | 96 | 88 | 92 | 77 |  |  |  |  |
| CC(O)[C@H]1C(=O)N2C(C(=O)O)=C(SCCNC=N)C[C@H]12 (single isomer, unassigned) |  |  |  |  |  |  |  | 1.8 | 1.7 | 0.78 | 0.44 |
| O=C(O)c1cccnc1C(=O)O | 89 | 67 | 98 | 106 | 73 | 93 | 62 |  |  |  |  |
| O=C(O)c1ccc(C(=O)O)nc1 | 99 | 81 | 99 | 97 | 97 | 94 | 80 |  |  |  |  |
| O=C(O)c1ccncc1C(=O)O | 91 | 88 | 97 | 92 | 100 | 97 | 93 |  |  |  |  |
| O=C(O)c1ccccn1 | 31 | 54 | 95 | 80 | 59 | 29 | 62 |  |  |  |  |
| O=C(O)c1ccnc(C(=O)O)c1 | 94 | 78 | 97 | 98 | 90 | 78 | 65 |  |  |  |  |
